Assay results taken from ChEMBL document CHEMBL1811814, “Synthesis and evaluation of indole, pyrazole, chromone and pyrimidine based conjugates for tumor growth inhibitory activities--development of highly efficacious cytotoxic agents” (Eur J Med Chem, 2010).

Legend:
Type in all cases: functional
Design in all cases: scale not given: the % may be the effect or the level left
[1] = tested on: CCRF-CEM; experiment: Growth inhibition of human CCRF-CEM cells assessed tumor cell growth at 10^-5 M
Method in brief: (§1)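 NCI 60-human-tumor-cell-line panel screen. Each compound was tested at a single concentration of 10^-5 M, and percent growth of tumor cells was recorded for each cell line. Growth inhibition was expressed from these percent-growth values.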

[2] = tested on: HL-60(TB); experiment: Growth inhibition of human HL-60(TB) cells assessed tumor cell growth at 10^-5 M
Method in brief: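 HL-60(TB), part of the 60-line panel, tested at a single concentration of 10^-5 M. The read-out is percent tumor cell growth relative to untreated growth.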

[3] = tested on: K562; experiment: Growth inhibition of human K562 cells assessed tumor cell growth at 10^-5 M; method in brief: as §1
[4] = tested on: MOLT-4; experiment: Growth inhibition of human MOLT4 cells assessed tumor cell growth at 10^-5 M; method in brief: as §1
[5] = Growth inhibition of human […] cells assessed tumor cell growth at 10^-5 M; method in brief: as §1
[6] = tested on: A549; experiment: Growth inhibition of human A549 cells assessed tumor cell growth at 10^-5 M; method in brief: as §1
[7] = tested on: EKVX; experiment: Growth inhibition of human EKVX cells assessed tumor cell growth at 10^-5 M; method in brief: as §1
[8] = tested on: HOP-62; experiment: Growth inhibition of human HOP62 cells assessed tumor cell growth at 10^-5 M; method in brief: as §1
[9] = tested on: HOP-92; experiment: Growth inhibition of human HOP92 cells assessed tumor cell growth at 10^-5 M; method in brief: as §1
[10] = tested on: NCI-H226; experiment: Growth inhibition of human NCI-H226 cells assessed tumor cell growth at 10^-5 M; method in brief: as §1
[11] = tested on: NCI-H23; experiment: Growth inhibition of human NCI-H23 cells assessed tumor cell growth at 10^-5 M; method in brief: as §1
[12] = tested on: NCI-H322M; experiment: Growth inhibition of human NCI-H322M cells assessed tumor cell growth at 10^-5 M; method in brief: as §1
[13] = tested on: NCI-H460; experiment: Growth inhibition of human NCI-H460 cells assessed tumor cell growth at 10^-5 M; method in brief: as §1
[14] = tested on: NCI-H522; experiment: Growth inhibition of human NCI-H522 cells assessed tumor cell growth at 10^-5 M; method in brief: as §1
[15] = tested on: COLO 205; experiment: Growth inhibition of human COLO205 cells assessed tumor cell growth at 10^-5 M; method in brief: as §1
[16] = tested on: HCC 2998; experiment: Growth inhibition of human HCC2998 cells assessed tumor cell growth at 10^-5 M; method in brief: as §1
[17] = tested on: HCT-116; experiment: Growth inhibition of human HCT116 cells assessed tumor cell growth at 10^-5 M; method in brief: as §1
[18] = tested on: HCT-15; experiment: Growth inhibition of human HCT15 cells assessed tumor cell growth at 10^-5 M; method in brief: as §1
[19] = tested on: HT-29; experiment: Growth inhibition of human HT-29 cells assessed tumor cell growth at 10^-5 M; method in brief: as §1
[20] = tested on: KM12; experiment: Growth inhibition of human KM12 cells assessed tumor cell growth at 10^-5 M; method in brief: as §1
[21] = tested on: SW-620; experiment: Growth inhibition of human SW620 cells assessed tumor cell growth at 10^-5 M
Method in brief: (§2)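 Single-dose screen at 10^-5 M across the 60 human tumor cell line panel, run to NCI standards. The value is the percent growth of each cell line in the presence of compound. Compounds active at this dose moved on to five-concentration testing (10^-4 to 10^-8 M).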

[22] = tested on: SF-268; experiment: Growth inhibition of human SF268 cells assessed tumor cell growth at 10^-5 M; method in brief: as §1
[23] = tested on: SF-295; experiment: Growth inhibition of human SF295 cells assessed tumor cell growth at 10^-5 M; method in brief: as §1
[24] = tested on: SF-539; experiment: Growth inhibition of human SF539 cells assessed tumor cell growth at 10^-5 M; method in brief: as §1
[25] = tested on: SNB-19; experiment: Growth inhibition of human SNB19 cells assessed tumor cell growth at 10^-5 M; method in brief: as §2
[26] = tested on: SNB-75; experiment: Growth inhibition of human SNB75 cells assessed tumor cell growth at 10^-5 M; method in brief: as §2
[27] = tested on: U-251; experiment: Growth inhibition of human U251 cells assessed tumor cell growth at 10^-5 M; method in brief: as §2
[28] = tested on: LOX IMVI; experiment: Growth inhibition of human LOXIMVI cells assessed tumor cell growth at 10^-5 M; method in brief: as §1
[29] = tested on: Malme-3M; experiment: Growth inhibition of human MALME-3M cells assessed tumor cell growth at 10^-5 M; method in brief: as §1
[30] = tested on: M14; experiment: Growth inhibition of human M14 cells assessed tumor cell growth at 10^-5 M; method in brief: as §1
[31] = tested on: MDA-MB-435; experiment: Growth inhibition of human MDA-MB-435 cells assessed tumor cell growth at 10^-5 M; method in brief: as §1
[32] = tested on: SK-MEL-2; experiment: Growth inhibition of human SK-MEL-2 cells assessed tumor cell growth at 10^-5 M; method in brief: as §1
[33] = tested on: SK-MEL-28; experiment: Growth inhibition of human SK-MEL-28 cells assessed tumor cell growth at 10^-5 M; method in brief: as §1
[34] = tested on: SK-MEL-5; experiment: Growth inhibition of human SK-MEL-5 cells assessed tumor cell growth at 10^-5 M; method in brief: as §1
[35] = tested on: UACC-257; experiment: Growth inhibition of human UACC257 cells assessed tumor cell growth at 10^-5 M; method in brief: as §2
[36] = tested on: UACC-62; experiment: Growth inhibition of human UACC62 cells assessed tumor cell growth at 10^-5 M; method in brief: as §2
[37] = tested on: IGROV-1; experiment: Growth inhibition of human IGROV1 cells assessed tumor cell growth at 10^-5 M; method in brief: as §1
[38] = tested on: OVCAR-3; experiment: Growth inhibition of human OVCAR3 cells assessed tumor cell growth at 10^-5 M; method in brief: as §1
[39] = tested on: OVCAR-4; experiment: Growth inhibition of human OVCAR4 cells assessed tumor cell growth at 10^-5 M; method in brief: as §1
[40] = tested on: OVCAR-5; experiment: Growth inhibition of human OVCAR5 cells assessed tumor cell growth at 10^-5 M; method in brief: as §1
[41] = tested on: OVCAR-8; experiment: Growth inhibition of human OVCAR8 cells assessed tumor cell growth at 10^-5 M; method in brief: as §1
[42] = tested on: NCI/ADR-RES; experiment: Growth inhibition of human NCI/ADR-RES cells assessed tumor cell growth at 10^-5 M; method in brief: as §1
[43] = tested on: SK-OV-3; experiment: Growth inhibition of human SKOV3 cells assessed tumor cell growth at 10^-5 M; method in brief: as §1
[44] = tested on: 786-0; experiment: Growth inhibition of human 786-0 cells assessed tumor cell growth at 10^-5 M; method in brief: as §1
[45] = tested on: A498; experiment: Growth inhibition of human A498 cells assessed tumor cell growth at 10^-5 M; method in brief: as §1
[46] = tested on: ACHN; experiment: Growth inhibition of human ACHN cells assessed tumor cell growth at 10^-5 M; method in brief: as §1
[47] = tested on: CAKI-1; experiment: Growth inhibition of human Caki1 cells assessed tumor cell growth at 10^-5 M; method in brief: as §1
[48] = tested on: RXF 393; experiment: Growth inhibition of human RXF393 cells assessed tumor cell growth at 10^-5 M; method in brief: as §1
[49] = tested on: SN12C; experiment: Growth inhibition of human SN12C cells assessed tumor cell growth at 10^-5 M; method in brief: as §1
[50] = tested on: TK-10; experiment: Growth inhibition of human TK10 cells assessed tumor cell growth at 10^-5 M; method in brief: as §2
[51] = tested on: UO-31; experiment: Growth inhibition of human UO31 cells assessed tumor cell growth at 10^-5 M; method in brief: as §2
[52] = tested on: PC-3; experiment: Growth inhibition of human PC3 cells assessed tumor cell growth at 10^-5 M; method in brief: as §1
[53] = tested on: DU-145; experiment: Growth inhibition of human DU145 cells assessed tumor cell growth at 10^-5 M; method in brief: as §1
[54] = tested on: MCF7; experiment: Growth inhibition of human MCF7 cells assessed tumor cell growth at 10^-5 M; method in brief: as §1
[55] = tested on: MDA-MB-231; experiment: Growth inhibition of human MDA-MB-231 cells assessed tumor cell growth at 10^-5 M; method in brief: as §1
[56] = Growth inhibition of human Hs 578T cells assessed tumor cell growth at 10^-5 M; method in brief: as §1
[57] = tested on: BT-549; experiment: Growth inhibition of human BT549 cells assessed tumor cell growth at 10^-5 M; method in brief: as §1
[58] = tested on: T47D; experiment: Growth inhibition of human T47D cells assessed tumor cell growth at 10^-5 M; method in brief: as §2
[59] = tested on: MDA-MB-468; experiment: Growth inhibition of human MDA-MB-468 cells assessed tumor cell growth at 10^-5 M; method in brief: as §1

For `Cc1ccc(S(=O)(=O)n2cc(/C=C3\C(=O)Nc4ccccc43)c3ccccc32)cc1`, which Activity [1] is on record?
The Activity was 95.6%.

What about the Activity [2] of the same molecule?
The Activity was 100.6%.

What about the Activity [3] of the same molecule?
Its Activity is 85%.

What about the Activity [4] of the same molecule?
Its Activity is 95.7%.

What about the Activity [5] of the same molecule?
The Activity was 80.7%.

What about the Activity [6] of the same molecule?
Its Activity is 88.2%.

What about the Activity [7] of the same molecule?
The Activity was 93.8%.

And the Activity [8]?
The Activity was 98.5%.

What about the Activity [9] of the same molecule?
Its Activity is 67.4%.

And the Activity [10]?
Its Activity is 86.3%.

And the Activity [11]?
Its Activity is 89.8%.

And the Activity [12]?
Its Activity is 106.5%.

And the Activity [13]?
The Activity was 97.3%.

And the Activity [14]?
The Activity was 111.2%.

And the Activity [15]?
The Activity was 54.4%.

What about the Activity [16] of the same molecule?
Its Activity is 98.6%.

What about the Activity [17] of the same molecule?
The Activity was 92.5%.

What about the Activity [18] of the same molecule?
The Activity was 79.5%.

And the Activity [19]?
The Activity was 104.5%.

What about the Activity [20] of the same molecule?
The Activity was 97%.

And the Activity [21]?
The Activity was 103%.

And the Activity [22]?
Its Activity is 88.4%.

And the Activity [23]?
The Activity was 97.1%.

And the Activity [24]?
Its Activity is 93.1%.

What about the Activity [25] of the same molecule?
The Activity was 85.2%.

What about the Activity [26] of the same molecule?
Its Activity is 73.4%.

What about the Activity [27] of the same molecule?
Its Activity is 86.4%.

And the Activity [28]?
Its Activity is 82.7%.

And the Activity [29]?
The Activity was 111%.

What about the Activity [30] of the same molecule?
The Activity was 96%.

And the Activity [31]?
The Activity was 93.2%.

What about the Activity [32] of the same molecule?
The Activity was 86.6%.

And the Activity [33]?
The Activity was 86.8%.

What about the Activity [34] of the same molecule?
Its Activity is 84.9%.

And the Activity [35]?
Its Activity is 84%.

What about the Activity [36] of the same molecule?
Its Activity is 64%.

What about the Activity [37] of the same molecule?
Its Activity is 73%.

And the Activity [38]?
Its Activity is 83.7%.

What about the Activity [39] of the same molecule?
The Activity was 70.1%.

What about the Activity [40] of the same molecule?
Its Activity is 87.3%.

And the Activity [41]?
Its Activity is 91.2%.

What about the Activity [42] of the same molecule?
Its Activity is 92.1%.

And the Activity [43]?
Its Activity is 99.1%.

What about the Activity [44] of the same molecule?
The Activity was 99.7%.

And the Activity [45]?
The Activity was 102%.

And the Activity [46]?
The Activity was 82.2%.

And the Activity [47]?
The Activity was 53.7%.

And the Activity [48]?
Its Activity is 97.6%.

And the Activity [49]?
Its Activity is 88.3%.

And the Activity [50]?
Its Activity is 117.8%.

And the Activity [51]?
The Activity was 60.9%.

And the Activity [52]?
Its Activity is 92.8%.

And the Activity [53]?
Its Activity is 101.5%.

What about the Activity [54] of the same molecule?
The Activity was 56.6%.

And the Activity [55]?
The Activity was 66.4%.

And the Activity [56]?
The Activity was 92.2%.

And the Activity [57]?
Its Activity is 97.5%.

And the Activity [58]?
The Activity was 77.3%.

What about the Activity [59] of the same molecule?
The Activity was 117.2%.
